In paper PMC9597438 (Journal of Ginseng Research, 2022):

What was measured:
[1] = tested on: HIF-1α transcriptional activity in Hep3B cells; test: HRE luciferase reporter assay; format: cell-based, human
In short: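 Hep3B cells at 60–80% confluence were transfected with an HRE-luciferase plasmid (legend adds pRL-CMV) using Lipofectamine 2000 for 24 h. They were reseeded at 5×10^4/well for 24 h, then treated under hypoxia (1% O₂, 5% CO₂, 94% N₂, 37 °C) at final 0.3–30 µM, triplicate wells. Treatment ran 12–16 h per methods, 24 h per legend. Cells were lysed 1 h and luminescence read.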

[2] = tested on: Hep3B cells; test: Cytotoxic; format: cell-based, human; details: 24 h, concentrations as high as 30 μM
In short: (§1)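 Hep3B cells in DMEM/10% FBS (5×10^4/well) adhered for 12 h under normoxia. They were exposed for 24 h to final 0.3, 1, 3, 10 and 30 µM, triplicate wells per level. MTT was added for 4 h in the dark, formazan was dissolved in DMSO with 10 min shaking, and absorbance was read at 492 nm. Mean ± SD, n = 3.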

[3] = tested on: HIF-1α protein expression in HeLa cells; test: Western blotting of HIF-1α in HeLa cells; format: cell-based, human; details: 1% O2, 12 h, 3, 10, 30 μM, nuclear extract
In short: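 HeLa cells were held 12 h under normoxia or hypoxia (1% O₂) with 3, 10 or 30 µM. Nuclear extracts were quantified by BCA, and 30 µg per lane was resolved by SDS-PAGE and transferred to PVDF. Membranes were blocked in 5% nonfat milk, probed with anti-HIF-1α overnight at 4 °C, then secondary for 2 h, and detected by chemiluminescence. Three independent experiments.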

[4] = tested on: HIF-1β expression in HeLa cells; test: Western blotting of HIF-1β in HeLa cells; format: cell-based, human; details: hypoxia, 12 h, whole-cell lysates
In short: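 HeLa cells were held 12 h under normoxia or hypoxia (1% O₂) at the indicated concentrations. Whole-cell lysates were run on SDS-PAGE, transferred to PVDF and blocked in 5% milk. Anti-HIF-1β ran overnight at 4 °C, secondary 2 h, chemiluminescent detection. Three independent experiments.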

[5] = tested on: VEGF protein expression in HeLa cells; test: Western blotting of VEGF in HeLa cells; format: cell-based, human; details: hypoxia, 12 h
In short: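 After 12 h incubation under normoxia or hypoxia (1% O₂) at the indicated concentrations, HeLa cell protein was quantified by BCA and separated by SDS-PAGE onto PVDF. Blots were blocked in 5% milk and probed for VEGF overnight at 4 °C, then secondary 2 h, with chemiluminescent detection. Three independent experiments.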

[6] = tested on: nuclear accumulation of HIF-1α in HeLa cells; test: Immunofluorescence staining of HIF-1α; format: cell-based, human; details: 1% O2, 12 h, 30 μM
In short: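 HeLa cells (1×10^4/well) adhered for 24 h and were held under normoxia or hypoxia (1% O₂) for 12 h with or without 30 µM. Processing: 4% paraformaldehyde at room temperature for 30 min, 0.2% Triton X-100, 5% BSA block for 30 min. Anti-HIF-1α ran overnight at 4 °C, secondary 30 min at room temperature, DAPI 30 min. Imaged by fluorescence microscopy at 400×.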

[7] = tested on: HeLa cells; test: Colony formation assay; format: cell-based, human; details: HeLa cells, 3, 10, 30 μM, 10 days
In short: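 HeLa cells (1×10^3/well, 6-well) were plated for 12 h and given fresh medium with 3, 10 or 30 µM. They grew 10 days until colonies were visible, then were fixed in 10% formaldehyde, stained with 1% crystal violet, washed in PBS and air-dried.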

[8] = tested on: HeLa cells; test: EdU labeling and immunofluorescence; format: cell-based, human; details: HeLa cells, 3, 10, 30 μM, 12 h
In short: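 HeLa cells (5×10^4/well) were plated for 24 h and treated with 3, 10 or 30 µM for 12 h. EdU was pulsed for 1 h. Cells were fixed in 4% paraformaldehyde for 30 min, permeabilised in 0.5% Triton X-100 for 10 min and reacted in 1× Apollo cocktail for 30 min. Nuclei were counterstained with Hoechst 33342 and imaged by fluorescence microscopy.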

[9] = tested on: HeLa cells; test: Apoptosis assay; format: cell-based, human
In short: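 HeLa cells (5×10^5/well) adhered for 24 h, then were exposed to 3, 10 or 30 µM for 24 h per methods; the legend gives 12 h under hypoxia. Cells were washed twice in PBS and taken into binding buffer (10 mM HEPES pH 7.4, 140 mM NaCl, 2.5 mM CaCl₂). They were stained with Annexin V-FITC and 2 µg/mL propidium iodide, 15 min, 37 °C, dark, then read by flow cytometry.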

[10] = tested on: Bax expression in HeLa cells; test: Western blotting of Bax in HeLa cells; format: cell-based, human; details: HeLa cells, 3, 10, 30 μM, 12 h, vs control group
In short: (§2)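 HeLa cells were treated with or without 3, 10 or 30 µM for 12 h. Whole-cell extracts were separated by SDS-PAGE, transferred to PVDF and blocked in 5% nonfat milk. Blots were probed overnight at 4 °C for the named protein (Bax, Bcl-2, MMP-9 or cleaved caspase-3), then secondary for 2 h, with chemiluminescent detection. Three independent experiments.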

[11] = tested on: Bcl-2 expression in HeLa cells; test: Western blotting of Bcl-2 in HeLa cells; format: cell-based, human; details: HeLa cells, 3, 10, 30 μM, 12 h, vs control group
In short: as §2

[12] = tested on: cleaved caspase-3 expression in HeLa cells; test: Western blotting of cleaved caspase-3 in HeLa cells; format: cell-based, human; details: HeLa cells, 3, 10, 30 μM, 12 h, concentration-dependent
In short: as §2

[13] = tested on: HeLa cells; test: Cell migration assay; format: cell-based, human; details: 3, 10, 30 μM, 12 h, vs control group
In short: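 Scratch assay: HeLa cells (1×10^5/well) adhered for 24 h, were scratched with a sterile pipette tip, washed three times in PBS and switched to serum-free medium. Cells got 3, 10 or 30 µM for 12 h. The same fields were imaged at 200×, and migration was scored as final versus initial gap width.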

[14] = tested on: HeLa cells; test: Transwell invasion assay; format: cell-based, human; details: HeLa cells, 3, 10, 30 μM, vs control
In short: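 Matrigel-coated Transwell inserts were loaded with HeLa cells pretreated with or without 3, 10 or 30 µM, in serum-free DMEM in the upper chamber; the legend gives 12 h exposure. The lower chamber held DMEM with 10% FBS. After 24 h invasion at 37 °C, cells on the lower side were fixed in 4% paraformaldehyde, stained with 0.1% crystal violet and photographed at 200×.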

[15] = tested on: MMP-9 expression in HeLa cells; test: Western blotting of MMP-9 in HeLa cells; format: cell-based, human; details: 10 μM, 12 h
In short: as §2

[16] = tested on: HeLa cervical cancer xenograft; test: In vivo antitumor activity, HeLa cervical cancer xenograft; set-up: species or system athymic Nu/Nu nude mice; details: nude mice with HeLa tumors, ip, vs control, p < 0.001
[17] = Cytotoxic; format: cell-based, human; details: human, Hep3B cells
In short: as §1

| SMILES | transcriptional activity of HIF-1α (HRE-mediated reporter gene expression) ([1]; hypoxia (1% oxygen), from 0.3 μM upward) | efficacy (HIF-1α transcription inhibition) relative to 20(R)-panaxotriol ([1]; ratio of IC50 values) | cell viability (MTT) [2] | HIF-1α protein content [3] | expression level of HIF-1β [4] | VEGF protein expression levels [5] | HIF-1α expression in the nucleus [6] | colony formation of cells [7] | number of EdU-positive cells [8] | percentage of total apoptotic (early and late) cells ([9]; 3 μM) | percentage of total apoptotic (early and late) cells ([9]; 10 μM) | percentage of total apoptotic (early and late) cells ([9]; 30 μM) | expression levels of Bax [10] | levels of Bcl-2 [11] | expression levels of cleaved caspase-3 [12] | migration of HeLa cells (scratch assay) [13] | number of tumor cells that crossed the transwell chamber (invasion) [14] | expression levels of MMP-9 [15] | tumor volume [16] | IC50 at 24 h [17] |
| --- | --- | --- | --- | --- | --- | --- | --- | --- | --- | --- | --- | --- | --- | --- | --- | --- | --- | --- | --- | --- |
| CC(C)(C)OC(=O)NCC(=O)OC1CCC2(C)C(C(O)CC3(C)C2CC(O)C2C(C4(C)CCCC(C)(C)O4)CCC23C)C1(C)C (centres unmarked) [A11, 6,12-dihydroxy-4,4,8,10,14-pentamethyl-17-(2,6,6-trimethyltetrahydro-2H-pyran-2-yl)hexadecahydro-1H-cyclopenta[a]phenanthren-3-yl (tert-butoxycarbonyl)glycinate] | dose-dependent inhibited | more than 100 times | no adverse effects on cell viability | dose-dependently reduced | almost no influence | dose-dependent decrease | not detected | apparently inhibited | concentration-dependently suppressed | 5.2% | 14.0% | 24.2% | increased | decreased | significantly increased | decreased | significantly reduced | significantly reduced | significantly inhibit | – |
| CC1(C)CCCC(C)(C2CCC3(C)C2C(O)CC2C4(C)CCC(OC(=O)[C@@H](N)Cc5c[nH]c6ccccc56)C(C)(C)C4C(O)CC23C)O1 (some centres unmarked) [A13, 6,12-dihydroxy-4,4,8,10,14-pentamethyl-17-(2,6,6-trimethyltetrahydro-2H-pyran-2-yl)hexadecahydro-1H-cyclopenta[a]phenanthren-3-yl tryptophanate] | – | – | – | – | – | – | – | – | – | – | – | – | – | – | – | – | – | – | – | 6.99 µM |
